Reference: ChEMBL document CHEMBL4196022, “Alkynyl-containing phenylthiazoles: Systemically active antibacterial agents effective against methicillin-resistant Staphylococcus aureus (MRSA)” (Eur J Med Chem, 2018)
pIC50: −log10 of the molar value. Converted amounts (≈) assume the structure as drawn.

Columns and labels:
[1] = tested on: Staphylococcus aureus; experiment: Antibacterial activity against methicillin-resistant Staphylococcus aureus NRS123 (USA400) after 20 hrs by broth microdilution assay; format: functional
Outline: (§1)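 Broth microdilution per CLSI in cation-adjusted Mueller Hinton broth. Compounds serially diluted, in triplicate. Incubation at 37 °C for at least 20 hours. MIC taken as the lowest concentration with no visible bacterial growth.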

[2] = tested on: Mus musculus; experiment: Toxicity in wounded skin area of Balb/c mouse infected with methicillin-resistant Staphylococcus aureus USA300 at 2% administered topically twice daily for 5 consecutive days measured 12 hrs post last dose; format: organism-based; conditions: in vivo, topical_or_ocular
Outline: (§2)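 Female Balb/c mice, 8 weeks old, n=5 per group. Intradermal injection of 40 μL of 1.32×10^9 CFU/mL USA300; a wound formed by ~66 h. Treated topically with a 2% suspension in petroleum jelly twice daily for 5 days; the vehicle group served as control. Wounds excised 12 h after the last dose, homogenized in PBS and plated on mannitol salt agar; sites also observed for redness and swelling.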

[3] = tested on: Staphylococcus aureus; experiment: Ratio of MBC to MIC for vancomycin-resistant Staphylococcus aureus VRS10; format: functional
Outline: (§3)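 MBC/MIC ratio. […] MBC by plating no-growth wells onto tryptic soy agar at 37 °C for at least 18 h; taken as the concentration giving 99.9% growth inhibition.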

[4] = tested on: Mus musculus; experiment: Induction of inflammation in Balb/c mouse infected with methicillin-resistant Staphylococcus aureus USA300 assessed as swelling around wounded skin area at 2% administered topically twice daily for 5 consecutive days measured 12 hrs post last dose; format: organism-based; conditions: in vivo, topical_or_ocular; outline: as §2
[5] = tested on: Rattus norvegicus; experiment: AUC in Sprague-Dawley rat at 2 uM administered as single iv bolus dose by LC-MS/MS analysis; format: ADME, organism-based; conditions: in vivo
Outline: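 Male naïve Sprague-Dawley rats (three animals) received an IV bolus of a 2 μM solution. EDTA-K2 blood was sampled over 12 h post dose. Plasma was protein-precipitated with acetonitrile and quantified by LC/MS/MS. Parameters came from two-compartmental pharmacokinetic analysis.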

[6] = tested on: Staphylococcus aureus; experiment: Ratio of MBC to MIC for methicillin-resistant Staphylococcus aureus NRS119; format: functional; outline: as §3
[7] = tested on: Staphylococcus aureus; experiment: Bactericidal activity against methicillin resistant vancomycin-resistant Staphylococcus aureus VRS11a up to 18 hrs by broth microdilution assay; format: functional; conditions: read-out: MBC99.9
[8] = tested on: Staphylococcus aureus; experiment: Antibacterial activity against vancomycin-resistant Staphylococcus aureus VRS10 after 20 hrs by broth microdilution assay; format: functional; conditions: VRS10, 20 h; outline: as §1
[9] = tested on: Staphylococcus aureus; experiment: Ratio of MBC to MIC for methicillin-resistant Staphylococcus aureus USA300; format: functional; outline: as §3
[10] = tested on: Staphylococcus aureus; experiment: Bactericidal activity against methicillin resistant Staphylococcus aureus NRS123 (USA400) up to 18 hrs by broth microdilution assay; format: functional; conditions: read-out: MBC99.9
[11] = tested on: Staphylococcus aureus; experiment: Antibacterial activity against vancomycin-resistant Staphylococcus aureus VRS12 after 20 hrs by broth microdilution assay; format: functional; conditions: VRS12, 20 h; outline: as §1
[12] = Efflux ratio of apparent permeability in human Caco2 cells at 10 uM after 60 mins by LC-MS/MS analysis; format: ADME, cell-based; conditions: caco-2, 1 h
Outline: (§4)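 Caco-2 monolayers were seeded at 1 × 10^5 cells/cm2 and differentiated for three weeks. Test article was at 10 μM (1% DMSO) in HBSS-MES pH 6.5 or HBSS-HEPES pH 7.4 and added to the donor side. Incubation ran 60 min (A→B) or 40 min (B→A), and receiver buffer was analysed by LC/MS/MS. Lucifer yellow and fluorescein checked monolayer integrity. Efflux ratio = Papp(B→A)/Papp(A→B).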

[13] = tested on: Staphylococcus aureus; experiment: Potency index, ratio of vancomycin MIC to compound MIC for antibacterial activity against vancomycin-resistant Staphylococcus aureus VRS11a; format: functional
[14] = tested on: Staphylococcus aureus; experiment: Potency index, ratio of vancomycin MIC to compound MIC for antibacterial activity against vancomycin-resistant Staphylococcus aureus VRS10; format: functional
[15] = tested on: Staphylococcus aureus; experiment: Ratio of MBC to MIC for methicillin-resistant Staphylococcus aureus NRS107; format: functional; outline: as §3
[16] = tested on: Staphylococcus aureus; experiment: Ratio of MBC to MIC for methicillin-resistant Staphylococcus aureus NRS123 (USA400); format: functional; outline: as §3
[17] = tested on: Staphylococcus aureus; experiment: Bactericidal activity against methicillin resistant vancomycin-resistant Staphylococcus aureus VRS12 up to 18 hrs by broth microdilution assay; format: functional; conditions: VRS12, 18 h, read-out: MBC99.9
Outline: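 MBC set up from the MIC plates. Aliquots from wells with no growth spotted onto tryptic soy agar and incubated at 37 °C for at least 18 hours. MBC taken as the lowest concentration giving 99.9% inhibition of bacterial growth.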

[18] = tested on: Staphylococcus aureus; experiment: Ratio of MBC to MIC for vancomycin-resistant Staphylococcus aureus VRS11a; format: functional; outline: as §3
[19] = tested on: Staphylococcus aureus; experiment: Bactericidal activity against methicillin-resistant Staphylococcus aureus USA300 up to 18 hrs by broth microdilution assay; format: functional; conditions: USA300, 18 h, read-out: MBC99.9
[20] = tested on: Staphylococcus aureus; experiment: Antibacterial activity against methicillin-resistant Staphylococcus aureus NRS107 after 20 hrs by broth microdilution assay; format: functional; conditions: NRS107, 20 h; outline: as §1
[21] = tested on: Staphylococcus aureus; experiment: Ratio of MBC to MIC for vancomycin-resistant Staphylococcus aureus VRS12; format: functional; outline: as §3
[22] = Half life in human liver microsomes at 0.1 uM preincubated for 5 mins followed by NDAPH addition measured up to 60 mins by HPLC-MS/MS analysis; conditions: 1 h
[23] = tested on: Staphylococcus aureus; experiment: Antibacterial activity against methicillin-resistant Staphylococcus aureus USA300 in Balb/c mouse skin infection model assessed as reduction in bacterial burden in wounded skin area at 2% administered topically twice daily for 5 consecutive days measured 12 hrs post last dose relative to control; format: functional; design: scale not given: the % may be the effect or the level left; outline: as §2
[24] = Apparent permeability from apical to basolateral side in human Caco2 cells at 10 uM after 60 mins by LC-MS/MS analysis; format: ADME, cell-based; conditions: caco-2, 1 h; outline: as §4
[25] = tested on: Staphylococcus aureus; experiment: Antibacterial activity against vancomycin-resistant Staphylococcus aureus VRS11a after 20 hrs by broth microdilution assay; format: functional; outline: as §1
[26] = target: T1, Ditrans,polycis-undecaprenyl-diphosphate synthase ((2E,6E)-farnesyl-diphosphate specific) (Escherichia coli (strain K12), UniProt P60472); experiment: Inhibition of Escherichia coli UPPS using IPP and FPP as substrate preincubated for 30 mins followed by substrate addition measured after 20 mins by malachite green phosphate assay
T1 sequence (P60472 whole entry): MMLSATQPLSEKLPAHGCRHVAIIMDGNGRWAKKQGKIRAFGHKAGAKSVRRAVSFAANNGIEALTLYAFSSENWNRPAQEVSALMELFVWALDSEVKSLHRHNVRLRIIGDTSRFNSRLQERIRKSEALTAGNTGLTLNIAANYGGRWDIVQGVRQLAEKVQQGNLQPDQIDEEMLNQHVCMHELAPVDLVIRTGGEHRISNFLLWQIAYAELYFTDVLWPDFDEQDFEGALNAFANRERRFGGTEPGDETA

[27] = tested on: Staphylococcus aureus; experiment: Bactericidal activity against methicillin-resistant Staphylococcus aureus NRS119 up to 18 hrs by broth microdilution assay; format: functional; conditions: NRS119, 18 h, read-out: MBC99.9
[28] = tested on: Staphylococcus aureus; experiment: Antibacterial activity against methicillin-resistant Staphylococcus aureus NRS119 after 20 hrs by broth microdilution assay; format: functional; conditions: NRS119, 20 h; outline: as §1
[29] = tested on: Mus musculus; experiment: Induction of inflammation in Balb/c mouse infected with methicillin-resistant Staphylococcus aureus USA300 assessed as redness around wounded skin area at 2% administered topically twice daily for 5 consecutive days measured 12 hrs post last dose relative to control; format: organism-based; conditions: in vivo, topical_or_ocular; outline: as §2

For C/C(=N\NC(=N)N)c1sc(-c2ccc(C#CC3CC3)cc2)nc1C, the MIC [1] was 2 µg/mL (≈ 5.93 µM), the Activity [2] was “Non-Toxic” and the Ratio [3] was “<=3”. The Activity [4] was “Non-Toxic”, the AUC [5] was 690 ng·h/mL and the Ratio [6] was “<=3”. For the same molecule, the MBC [7] was 2 µg/mL (≈ 5.93 µM), the MIC [8] was 2 µg/mL (≈ 5.93 µM) and the Ratio [9] was “<=3”. For the same molecule, the MBC [10] was 2 µg/mL (≈ 5.93 µM), the MIC [11] was 2 µg/mL (≈ 5.93 µM) and the Ratio [12] was 69. For the same molecule, the Ratio [13] was >100, the Ratio [14] was >100 and the Ratio [15] was “<=3”. The Ratio [16] was “<=3”, the MBC [17] was 2 µg/mL (≈ 5.93 µM) and the Ratio [18] was “<=3”. The MBC [19] was 4 µg/mL (≈ 11.9 µM), the MIC [20] was 2 µg/mL (≈ 5.93 µM) and the Ratio [21] was “<=3”. For the same molecule, the t1/2 [22] was 4.87 h, the Activity [23] was 73% and the Papp [24] was 0.05 ×10⁻⁶ cm/s. It also gave an MIC [25] of 2 µg/mL (≈ 5.93 µM), a pIC50 [26] of 4.42 and an MBC [27] of 2 µg/mL (≈ 5.93 µM). The MIC [28] was 2 µg/mL (≈ 5.93 µM) and the Activity [29] was “Non-Toxic”.
